Measurements as given in ChEMBL document CHEMBL1146496, “Expanding the strategies in natural product studies of marine-derived fungi: a chemical investigation of penicillium obtained from deep water sediment” (J Nat Prod, 2004).
≈ marks a conversion by molar mass, not a printed value.

Tests used:
L1210 [1] = experiment: Cytotoxicity against mouse L1210 cells assessed as zone units at 8.0 mg/mL by disk diffusion soft agar colony formation assay; format: functional
Procedure, shortened: (§1)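 Soft agar colony formation with disk diffusion. Sample dissolved in 250 µL DMSO; a 15 µL aliquot at the stated concentration is spotted on a cellulose disk laid on agar containing the cells. After incubation, the zone of colony inhibition is measured in zone units (200 zu = 6 mm). Activity is defined as ≥300 zu.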

MDA-MB-435 = experiment: Cytotoxicity against human MDA-MB-435 after 48 hrs by SRB assay; format: functional, cell-based; conditions: MDA-MB-435, 48 h
Procedure, shortened: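 MDA-MB-435 cells plated and left to attach and grow 24 h, then exposed to compound or ethanol vehicle for 48 h. Cells fixed with 10% trichloroacetic acid, stained with 0.4% sulforhodamine B, absorbance read at 560 nm. Full dose–response in triplicate; IC50 (50% proliferation inhibition) taken from the linear portion of the log-dose–response curve.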

[2] = Cytotoxicity against human H116 cells assessed as zone units at 8.0 mg/mL by disk diffusion soft agar colony formation assay; format: functional; procedure, shortened: as §1
MC-38 [3] = experiment: Cytotoxicity against mouse C38 cells assessed as zone units at 8.0 mg/mL by disk diffusion soft agar colony formation assay; format: functional; procedure, shortened: as §1
[4] = Cytotoxicity against human H125 cells assessed as zone units at 8.0 mg/mL by disk diffusion soft agar colony formation assay; format: functional; procedure, shortened: as §1
[5] = Cytotoxicity against mouse CFU-GM cells assessed as zone units at 8.0 mg/mL by disk diffusion soft agar colony formation assay; format: cell-based; procedure, shortened: as §1
[6] = Cytotoxicity against human H116 cells assessed as zone units at 6.8 mg/mL by disk diffusion soft agar colony formation assay; format: functional; procedure, shortened: as §1
[7] = Cytotoxicity against human H125 cells assessed as zone units at 6.8 mg/mL by disk diffusion soft agar colony formation assay; format: functional; procedure, shortened: as §1
MC-38 [8] = experiment: Cytotoxicity against mouse C38 cells assessed as zone units at 6.8 mg/mL by disk diffusion soft agar colony formation assay; format: functional; procedure, shortened: as §1
[9] = Cytotoxicity against mouse CFU-GM cells assessed as zone units at 6.8 mg/mL by disk diffusion soft agar colony formation assay; format: cell-based; procedure, shortened: as §1
L1210 [10] = experiment: Cytotoxicity against mouse L1210 cells assessed as zone units at 6.8 mg/mL by disk diffusion soft agar colony formation assay; format: functional; procedure, shortened: as §1
L1210 [11] = experiment: Cytotoxicity against mouse L1210 cells assessed as zone units at 4.0 mg/mL by disk diffusion soft agar colony formation assay; format: functional; procedure, shortened: as §1
[12] = Cytotoxicity against human H125 cells assessed as zone units at 4.0 mg/mL by disk diffusion soft agar colony formation assay; format: functional; procedure, shortened: as §1
MC-38 [13] = experiment: Cytotoxicity against mouse C38 cells assessed as zone units at 4.0 mg/mL by disk diffusion soft agar colony formation assay; format: functional; procedure, shortened: as §1
CCRF-CEM [14] = experiment: Cytotoxicity against human CEM cells assessed as zone units at 4.0 mg/mL by disk diffusion soft agar colony formation assay; format: functional; procedure, shortened: as §1
[15] = Cytotoxicity against human H116 cells assessed as zone units at 4.0 mg/mL by disk diffusion soft agar colony formation assay; format: functional; procedure, shortened: as §1
[16] = Cytotoxicity against mouse CFU-GM cells assessed as zone units at 4.0 mg/mL by disk diffusion soft agar colony formation assay; format: cell-based; procedure, shortened: as §1
L1210 [17] = experiment: Cytotoxicity against mouse L1210 cells assessed as zone units at 11.6 mg/mL by disk diffusion soft agar colony formation assay; format: functional; procedure, shortened: as §1
CCRF-CEM [18] = experiment: Cytotoxicity against human CEM cells assessed as zone units at 11.6 mg/mL by disk diffusion soft agar colony formation assay; format: functional; procedure, shortened: as §1
[19] = Cytotoxicity against human H125 cells assessed as zone units at 11.6 mg/mL by disk diffusion soft agar colony formation assay; format: functional; procedure, shortened: as §1
MC-38 [20] = experiment: Cytotoxicity against mouse C38 cells assessed as zone units at 11.6 mg/mL by disk diffusion soft agar colony formation assay; format: functional; procedure, shortened: as §1
[21] = Cytotoxicity against mouse CFU-GM cells assessed as zone units at 11.6 mg/mL by disk diffusion soft agar colony formation assay; format: cell-based; procedure, shortened: as §1
[22] = Cytotoxicity against human H116 cells assessed as zone units at 11.6 mg/mL by disk diffusion soft agar colony formation assay; format: functional; procedure, shortened: as §1
[23] = Cytotoxicity against human H125 cells assessed as zone units at 6.0 mg/mL by disk diffusion soft agar colony formation assay; format: functional; procedure, shortened: as §1
MC-38 [24] = experiment: Cytotoxicity against mouse C38 cells assessed as zone units at 6.0 mg/mL by disk diffusion soft agar colony formation assay; format: functional; procedure, shortened: as §1
[25] = Cytotoxicity against mouse CFU-GM cells assessed as zone units at 6.0 mg/mL by disk diffusion soft agar colony formation assay; format: cell-based; procedure, shortened: as §1
[26] = Cytotoxicity against human H116 cells assessed as zone units at 6.0 mg/mL by disk diffusion soft agar colony formation assay; format: functional; procedure, shortened: as §1
L1210 [27] = experiment: Cytotoxicity against mouse L1210 cells assessed as zone units at 6.0 mg/mL by disk diffusion soft agar colony formation assay; format: functional; procedure, shortened: as §1

COC1=CC(=O)[C@]2(C)O[C@@]23CC(C)OC13O (stereo partly drawn) [(+)-EPOXYSERINONE B]
Activity (L1210 [1]): 250 Zone units | IC50 (MDA-MB-435): > 10 µg/mL | Activity [2]: 200 Zone units | Activity (MC-38 [3]): 400 Zone units | Activity [4]: 50 Zone units | Activity [5]: 400 Zone units

COC1=CC(=O)[C@]2(C)O[C@@]23C[C@@H](C)O[C@@]13O
Activity [6]: 0 Zone units | IC50 (MDA-MB-435): > 10 µg/mL | Activity [7]: 0 Zone units | Activity (MC-38 [8]): 200 Zone units | Activity [9]: 0 Zone units | Activity (L1210 [10]): 50 Zone units

COC1=CC(=O)C(C)=C(C[C@H](C)OC=O)C1=O [(+)-FORMYLANSERINONE B]
Activity (L1210 [11]): 550 Zone units | Activity [12]: 350 Zone units | IC50 (MDA-MB-435): 2.9 µg/mL (≈ 12.2 µM) | Activity (MC-38 [13]): 250 Zone units | Activity (CCRF-CEM [14]): 550 Zone units | Activity [15]: 400 Zone units | Activity [16]: 600 Zone units

COC1=CC(=O)C(C)=C(C[C@H](C)O)C1=O [ANSERINONE B]
Activity (L1210 [17]): 700 Zone units | IC50 (MDA-MB-435): 3.6 µg/mL (≈ 17.1 µM) | Activity (CCRF-CEM [18]): 650 Zone units | Activity [19]: 400 Zone units | Activity (MC-38 [20]): 400 Zone units | Activity [21]: 650 Zone units | Activity [22]: 400 Zone units

COC1=CC(=O)C(C)=C(CC(C)=O)C1=O [ANSERINONE A]
Activity [23]: 50 Zone units | IC50 (MDA-MB-435): 2.22 µg/mL (≈ 10.7 µM) | Activity (MC-38 [24]): 300 Zone units | Activity [25]: 150 Zone units | Activity [26]: 50 Zone units | Activity (L1210 [27]): 300 Zone units
